# Only some compounds are listed: those with a hit (about 2.5% of all), similar ones and a draw of the others.
# PRMT1 FP inh: PRMT1 methyltransferase inhibitors, primary screen, biochemical, fluorescence polarization; Protein arginine N-methyltransferase 1 (Homo sapiens), Q99873; recombinant PRMT1, activity-based probe fluorescence polarization; AID 652257, 2013; inhibition, % at 2.79 µM; 370,000 compounds, 1.3% hits;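 active means inhibition above about 21% made by adding two undisclosed values, limit read from the data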
# TDP2 absorb: human TDP2 enzyme inhibitors, primary screen, biochemical, epi absorbance, recombinant enzyme; Tyrosyl-DNA phosphodiesterase 2 (Homo sapiens), O95551; T5PNP hydrolysis, p-nitrophenol absorbance 415 nm; inhibition, % at 12.8 µM; 370,000 compounds, 0.34% hits; AID 720702, 2013;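 active means inhibition above the mean of all tested compounds plus 3 SD, set per campaign, cut at about 25% in these data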;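 further: 0% = DMSO with enzyme and 100% = buffer with substrate but no TDP2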
#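 Material: recombinant human TDP2; quantity: TDP2 enzyme at 120 nM final; medium: Tris-HCl pH 7.5 with MgCl2; compound: single concentration, 12.8 µM nominal, with 1% DMSO; incubation: 2 h enzyme incubation at 37 °C; signal: epi absorbance; measure: percent inhibition; benchmarks: high control without enzyme, low control DMSO plus TDP2; repeats: singlicate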
# PAD4 inh: human PAD4 inhibitors, primary screen, biochemical, fluorescence polarization, 1536-well format. Protein-arginine deiminase type-4 (Homo sapiens), Q9UM07. recombinant PAD4, RCA probe fluorescence polarization. inhibition, % at 6.36 µM. 330,000 compounds, 0.41% hits. AID 485272, 2010;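 active means percent inhibition above a cutoff equal to the mean of all tested compounds plus 3 SD, cut at about 15% in these data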;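 further: 0% = PAD4 with RCA probe and DMSO and 100% = probe without PAD4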
# GSTO1 counter: inhibitors of recombinant GSTO1, primary screen, counter-screen for RBBP9 inhibitor project, biochemical, fluorescence polarization. activity-based probe fluorescence polarization. inhibition, % at 5.96 µM. 300,000 compounds, 1.1% hits. AID 1974, 2009;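 active means inhibition above the campaign mean inhibition plus 3 SD, cut at about 35% in these data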;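 further: 0% = GSTO1-1 with DMSO and 100% = wells lacking GSTO1-1 enzyme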
# E coli Lon inh: inhibitors of E. coli Lon protease, primary screen, biochemical, fluorescence polarization | inhibition, % at 7.94 µM | P0A9M0 | purified E. coli Lon protease | AID 602123, 2011 | 360,000 compounds, 0.42% hits; in the data active means inhibition above about 13%, passing the limit was not always enough;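 further: 0% = enzyme with probe and DMSO and 100% = no enzyme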
# TDP2 inh conf: human TDP2 enzyme inhibitors, retest, confirmation, biochemical, epi absorbance, recombinant enzyme. inhibition, % at 12.8 µM. absorbance read-out. 1,100 compounds, 22% hits. shares compounds with TDP2 absorb; in the data active means inhibition above about 25%;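 further: 0% = vehicle with enzyme and 100% = no enzyme buffer only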
# * marks the source's active call; other numbers are inactive results; . = no result shown.
SMILES,PRMT1 FP inh,TDP2 absorb,PAD4 inh,GSTO1 counter,E coli Lon inh,TDP2 inh conf
O=C(CSC1=NCCS1)Nc1ccc(F)cc1,3,-6,-1,-11,6,.
COc1ccc(COC(=O)c2cccc(S(=O)(=O)N3CCN(C(C)=O)CC3)c2)cc1F,2,25*,-2,-8,-6,7
O=C(c1cc(COc2cccc3cnccc23)on1)N1CCC(c2ccccc2Cl)C1 (centres undefined),0,25*,-3,-3,7,0
O=C(Nc1ccc(F)c(C(F)(F)F)c1)Nc1nnc(-c2ccncc2)s1,5,-6,.,.,.,.
CCOC(=O)c1nnn(-c2nc(N3CCCC3)nc(N3CCCC3)n2)c1-c1ccccc1,-3,-1,3,0,-10,.
COc1ccc(NC(=O)CSc2nnc(-c3cc(C)[nH]n3)n2N)cc1OC,0,30*,-5,-2,7,-7
CN1C(=O)/C(=C/c2ccc(C(=O)Nc3ccc(O)cc3C(=O)O)cc2)SC1=S,3,28*,5,17,1,6
Cc1ccc(/C=C2\SC(=S)N(Cc3ccccc3)C2=O)o1,2,-3,-12,-8,-37,.
Cc1ccc2[nH]c(O)c(N=Nc3nc4ccccc4s3)c2c1,-6,25*,3,8,-12,-18
CCN(CC)S(=O)(=O)c1ccc(N2CCN(S(=O)(=O)c3ccccc3)CC2)nc1,2,25*,.,.,4,2
COC(=O)CCCn1cc(CN2CC(N3CCCC3)CS2(=O)=O)nn1 (centres undefined),-1,-7,.,.,1,.
NC(=O)C1(N2CCCCC2)CCN(C2CC(=O)N(Cc3cccs3)C2=O)CC1 (centres undefined),20,4,2,-4,-2,.
Cc1cc2c(c(=O)o1)C(c1cccs1)C(C#N)=C(N)O2 (centres undefined),0,12,3,16,-8,.
CC(C)c1cccc(C(C)C)c1NC(=O)CNCC(O)c1ccccc1 (centres undefined),-1,26*,3,-3,5,0
COc1ccc(/C=C/C(=O)NC2CCN(Cc3ccccc3)CC2)cc1OC,-1,28*,2,2,2,-8
Cc1ccc(NC2=C(NC(=O)c3ccccc3)C(=O)c3ccccc3C2=O)cc1Cl,11,29*,3,62*,-6,17
Cc1cccc(S(=O)(=O)Nc2cccc3c2C(=O)c2ccccc2-3)c1,-4,-10,0,-11,-40,.
CSc1ccc(CN(C)CC(=O)Nc2c(F)cccc2F)cc1,0,29*,-4,16,-3,20
COc1ccc(C2=NN(C(=O)CCC(=O)O)C(c3ccc(OC)c(OC)c3)C2)cc1 (centres undefined),-3,25*,-1,1,-19,8
Cc1ccc(/C([O-])=C(/C(=S)NCc2ccccc2)[n+]2cccc(CO)c2)cc1[N+](=O)[O-],7,26*,.,.,0,1
CCOc1ccc(S(=O)(=O)N(C)CC(=O)NCc2ccco2)cc1,1,11,1,0,-2,.
CCOc1ccc(OCC(=O)OCc2cc(=O)n3cc(Br)ccc3n2)cc1,11,5,-3,.,-5,.
O=C(Nc1ccc2ccccc2c1)C1CC2CCC1C2 (centres undefined),-3,-2,.,.,.,.
CCN1C[C@@H]2[C@@H]3C(=O)N(C)C(=O)[C@@H]3[C@](C)(C1=O)N2C(=O)c1ccc(C(C)(C)C)cc1,-2,0,.,.,1,.
Cc1nnc(N/N=C/c2ccc([N+](=O)[O-])cc2)n1N,10,55*,5,-1,-7,0
Cn1c(=S)[nH]c2sc3c(c2c1=O)CCC(C(C)(C)C)C3 (centres undefined),-2,27*,2,-2,3,-3
CCOC(=O)c1c(S(=O)(=O)NCC(=O)Nc2ccccc2F)c(C)n(C)c1C,0,25*,-2,1,3,7
O=C(c1ccccc1Cl)N1CCN(S(=O)(=O)N2CCCCC2)CC1,-3,17,-1,5,-9,.
C/C(=N/NC(=O)CCC(=O)Nc1ccc(Br)cc1)c1ccc(Br)cc1,-5,23,2,2,-3,.
O=C(CNc1cccc2ccccc12)N/N=C/C(Br)=C/c1ccccc1,20,38*,2,15,3,-1

# Source: PubChem
